According to ChEMBL document CHEMBL5576109, “Hydantoin derivative dimers as broad-spectrum antimicrobial agents against ESKAPE pathogens with enhanced killing rate and stability” (RSC Med Chem, 2024):
Values after ≈ are worked out from the molar mass of the structure shown. Values belong to the compound of their own block, whether it stands above or below them.

Key:
Pseudomonas aeruginosa = assay: Antibacterial activity against Pseudomonas aeruginosa CMCC 10104 assessed as reduction bacterial growth after 16 hrs by TECAN SPARK microplate reader analysis; format: functional
Outline: (§1)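 Single colony grown overnight in 4 mL TSB at 37 °C, diluted 100-fold and grown to mid-log phase. Compounds 2-fold serially diluted in TSB and mixed 1:1 with bacteria in TSB (1 × 10^6 CFU/mL). Incubated 16 h at 37 °C, then A600 read. MIC taken as the lowest concentration giving complete growth inhibition.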

Staphylococcus aureus [1] = assay: Antibacterial activity against Staphylococcus aureus ATCC 29213 assessed as reduction bacterial growth after 16 hrs by TECAN SPARK microplate reader analysis; format: functional; outline: as §1
[2] = Hemolytic activity in mouse red blood cells assessed as hemolysis incubated for 1 hr by TECAN SPARK microplate reader analysis; format: toxicity, cell-based, Erythrocyte; settings: red blood cells (erythrocytes)
Outline: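 Mouse RBCs washed three times in 1× PBS by centrifugation (3500 rpm, 10 min) and made up as a 5% v/v suspension. Incubated with 2-fold serially diluted compound in PBS for 1 h at 37 °C, then centrifuged. Supernatant diluted in PBS and A540 read. % hemolysis calculated relative to 1% Triton X-100 (100%) and PBS (0%).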

Bacillus subtilis = assay: Antibacterial activity against Bacillus subtilis ATCC 6633 assessed as reduction bacterial growth after 16 hrs by TECAN SPARK microplate reader analysis; format: functional; outline: as §1
Staphylococcus aureus [3] = assay: Antibacterial activity against methicillin-resistant Staphylococcus aureus ATCC 43300 assessed as reduction bacterial growth after 16 hrs by TECAN SPARK microplate reader analysis; format: functional
Outline: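 Broth microdilution in TSB: single colony grown overnight at 37 °C, diluted 100-fold and grown to mid-log phase. 2-fold serial compound dilutions mixed 1:1 with bacteria at 1 × 10^6 CFU/mL, incubated 16 h at 37 °C, absorbance read at 600 nm. MIC taken as lowest concentration giving complete growth inhibition.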

Escherichia coli = assay: Antibacterial activity against Escherichia coli ATCC 25922 assessed as reduction bacterial growth after 16 hrs by TECAN SPARK microplate reader analysis; format: functional; outline: as §1
Enterococcus faecalis = assay: Antibacterial activity against Enterococcus faecalis ATCC 29212 assessed as reduction bacterial growth after 16 hrs by TECAN SPARK microplate reader analysis; format: functional; outline: as §1
Acinetobacter baumannii = assay: Antibacterial activity against Acinetobacter baumannii ATCC 19606 assessed as reduction bacterial growth after 16 hrs by TECAN SPARK microplate reader analysis; format: functional; outline: as §1
Klebsiella pneumoniae = assay: Antibacterial activity against Klebsiella pneumoniae ATCC 10031 assessed as reduction bacterial growth after 16 hrs by TECAN SPARK microplate reader analysis; format: functional; outline: as §1

Compound: CCCCCCN1C(=O)[C@H](CCCCN)N(Cc2ccc(/C=C/c3ccc(CN4C(=O)N(CCCCCC)C(=O)[C@@H]4CCCCN)cc3)cc2)C1=O
- MIC (Pseudomonas aeruginosa): 15.6 µg/mL (≈ 21.8 µM)
- MIC (Staphylococcus aureus [1]): 3.91 µg/mL (≈ 5.47 µM)
- HC50 at 1 h [2]: 43.5 µg/mL
- MIC (Bacillus subtilis): 7.81 µg/mL (≈ 10.9 µM)
- MIC (Staphylococcus aureus [3]): 31.2 µg/mL (≈ 43.7 µM)
- MIC (Escherichia coli): 31.2 µg/mL (≈ 43.7 µM)
- MIC (Enterococcus faecalis): 7.81 µg/mL (≈ 10.9 µM)
- MIC (Acinetobacter baumannii): 15.6 µg/mL (≈ 21.8 µM)
- MIC (Klebsiella pneumoniae): 3.91 µg/mL (≈ 5.47 µM)

Compound: CCCCCCN1C(=O)[C@H](CCCCN)N(Cc2cccc(-c3cccc(CN4C(=O)N(CCCCCC)C(=O)[C@@H]4CCCCN)c3)c2)C1=O
- MIC (Pseudomonas aeruginosa): 15.6 µg/mL (≈ 22.7 µM)
- MIC (Staphylococcus aureus [1]): 3.91 µg/mL (≈ 5.68 µM)
- HC50 at 1 h [2]: 38 µg/mL
- MIC (Bacillus subtilis): 7.81 µg/mL (≈ 11.3 µM)
- MIC (Staphylococcus aureus [3]): 7.81 µg/mL (≈ 11.3 µM)
- MIC (Escherichia coli): 3.91 µg/mL (≈ 5.68 µM)
- MIC (Enterococcus faecalis): 15.6 µg/mL (≈ 22.7 µM)
- MIC (Acinetobacter baumannii): 7.81 µg/mL (≈ 11.3 µM)
- MIC (Klebsiella pneumoniae): 7.81 µg/mL (≈ 11.3 µM)

Compound: CCCCCCN1C(=O)[C@H](CCCCN)N(Cc2ccc(-c3ccc(-c4ccc(CN5C(=O)N(CCCCCC)C(=O)[C@@H]5CCCCN)cc4)cc3)cc2)C1=O
- MIC (Pseudomonas aeruginosa): 250 µg/mL (≈ 327 µM)
- MIC (Staphylococcus aureus [1]): 7.81 µg/mL (≈ 10.2 µM)
- MIC (Bacillus subtilis): 3.91 µg/mL (≈ 5.11 µM)
- MIC (Staphylococcus aureus [3]): 250 µg/mL (≈ 327 µM)
- MIC (Escherichia coli): 62.5 µg/mL (≈ 81.7 µM)
- MIC (Enterococcus faecalis): 15.6 µg/mL (≈ 20.4 µM)
- MIC (Acinetobacter baumannii): 125 µg/mL (≈ 163 µM)
- MIC (Klebsiella pneumoniae): 62.5 µg/mL (≈ 81.7 µM)

Compound: CCCCCN1C(=O)[C@H](CCCCN)N(Cc2ccc(-c3ccc(CN4C(=O)N(CCCCC)C(=O)[C@@H]4CCCCN)cc3)cc2)C1=O
- MIC (Pseudomonas aeruginosa): 62.5 µg/mL (≈ 94.6 µM)
- MIC (Staphylococcus aureus [1]): 7.81 µg/mL (≈ 11.8 µM)
- HC50 at 1 h [2]: 135 µg/mL
- MIC (Bacillus subtilis): 7.81 µg/mL (≈ 11.8 µM)
- MIC (Staphylococcus aureus [3]): 15.6 µg/mL (≈ 23.6 µM)
- MIC (Escherichia coli): 7.81 µg/mL (≈ 11.8 µM)
- MIC (Enterococcus faecalis): 31.2 µg/mL (≈ 47.3 µM)
- MIC (Acinetobacter baumannii): 15.6 µg/mL (≈ 23.6 µM)
- MIC (Klebsiella pneumoniae): 62.5 µg/mL (≈ 94.6 µM)

Compound: CN[C@H](CC(C)C)C(=O)N[C@H]1C(=O)N[C@@H](CC(N)=O)C(=O)N[C@H]2C(=O)N[C@H]3C(=O)N[C@H](C(=O)N[C@H](C(=O)O)c4cc(O)cc(O)c4-c4cc3ccc4O)[C@H](O)c3ccc(c(Cl)c3)Oc3cc2cc(c3O[C@@H]2O[C@H](CO)[C@@H](O)[C@H](O)[C@H]2O[C@H]2C[C@](C)(N)[C@H](O)[C@H](C)O2)Oc2ccc(cc2Cl)[C@H]1O [VANCOMYCIN]
- MIC (Staphylococcus aureus [1]): 1.95 µg/mL (≈ 1.35 µM)
- MIC (Escherichia coli): 125 µg/mL (≈ 86.3 µM)

Compound: CCCCCCN1C(=O)[C@H](CCCCNC(=N)N)N(Cc2ccc3cc(CN4C(=O)N(CCCCCC)C(=O)[C@@H]4CCCCNC(=N)N)ccc3c2)C1=O
- MIC (Pseudomonas aeruginosa): 15.6 µg/mL (≈ 20.9 µM)
- MIC (Staphylococcus aureus [1]): 3.91 µg/mL (≈ 5.23 µM)
- HC50 at 1 h [2]: 117 µg/mL
- MIC (Bacillus subtilis): 3.91 µg/mL (≈ 5.23 µM)
- MIC (Staphylococcus aureus [3]): 15.6 µg/mL (≈ 20.9 µM)
- MIC (Escherichia coli): 15.6 µg/mL (≈ 20.9 µM)
- MIC (Enterococcus faecalis): 3.91 µg/mL (≈ 5.23 µM)
- MIC (Acinetobacter baumannii): 31.2 µg/mL (≈ 41.8 µM)
- MIC (Klebsiella pneumoniae): 7.81 µg/mL (≈ 10.5 µM)

- MIC (Staphylococcus aureus [1]): 250 µg/mL (≈ 292 µM)
- MIC (Escherichia coli): 250 µg/mL (≈ 292 µM)
Compound: CCCCCCCCCCCCN1C(=O)[C@H](CCCCN)N(Cc2ccc(-c3ccc(CN4C(=O)N(CCCCCCCCCCCC)C(=O)[C@@H]4CCCCN)cc3)cc2)C1=O

Compound: CCCCCCN1C(=O)[C@H](CCCCN)N(Cc2ccc(Oc3ccc(CN4C(=O)N(CCCCCC)C(=O)[C@@H]4CCCCN)cc3)cc2)C1=O
- MIC (Pseudomonas aeruginosa): 31.2 µg/mL (≈ 44.3 µM)
- MIC (Staphylococcus aureus [1]): 3.91 µg/mL (≈ 5.55 µM)
- HC50 at 1 h [2]: 69 µg/mL
- MIC (Bacillus subtilis): 3.91 µg/mL (≈ 5.55 µM)
- MIC (Staphylococcus aureus [3]): 7.81 µg/mL (≈ 11.1 µM)
- MIC (Escherichia coli): 3.91 µg/mL (≈ 5.55 µM)
- MIC (Enterococcus faecalis): 7.81 µg/mL (≈ 11.1 µM)
- MIC (Acinetobacter baumannii): 3.91 µg/mL (≈ 5.55 µM)
- MIC (Klebsiella pneumoniae): 3.91 µg/mL (≈ 5.55 µM)

Compound: CCCCCCN1C(=O)[C@H](CCCCN)N(Cc2ccc(-c3ccc(CN4C(=O)N(CCCCCC)C(=O)[C@@H]4CCCCN)cc3)cc2)C1=O
- MIC (Pseudomonas aeruginosa): 15.6 µg/mL (≈ 22.7 µM)
- MIC (Staphylococcus aureus [1]): 1.95 µg/mL (≈ 2.83 µM)
- HC50 at 1 h [2]: 32.8 µg/mL
- MIC (Bacillus subtilis): 1.95 µg/mL (≈ 2.83 µM)
- MIC (Staphylococcus aureus [3]): 7.81 µg/mL (≈ 11.3 µM)
- MIC (Escherichia coli): 1.95 µg/mL (≈ 2.83 µM)
- MIC (Enterococcus faecalis): 7.81 µg/mL (≈ 11.3 µM)
- MIC (Acinetobacter baumannii): 3.91 µg/mL (≈ 5.68 µM)
- MIC (Klebsiella pneumoniae): 1.95 µg/mL (≈ 2.83 µM)

Compound: CCCCCCN1C(=O)[C@H](CCCCN)N(Cc2ccc(CN3C(=O)N(CCCCCC)C(=O)[C@@H]3CCCCN)c3ccccc23)C1=O
- MIC (Pseudomonas aeruginosa): 62.5 µg/mL (≈ 94.3 µM)
- MIC (Staphylococcus aureus [1]): 15.6 µg/mL (≈ 23.6 µM)
- MIC (Bacillus subtilis): 15.6 µg/mL (≈ 23.6 µM)
- MIC (Staphylococcus aureus [3]): 125 µg/mL (≈ 189 µM)
- MIC (Escherichia coli): 125 µg/mL (≈ 189 µM)
- MIC (Enterococcus faecalis): 62.5 µg/mL (≈ 94.3 µM)
- MIC (Acinetobacter baumannii): 125 µg/mL (≈ 189 µM)
- MIC (Klebsiella pneumoniae): 31.2 µg/mL (≈ 47.1 µM)

Compound: CCCCCCN1C(=O)[C@H](CCCCN)N(Cc2ccc(CN3C(=O)N(CCCCCC)C(=O)[C@@H]3CCCCN)cc2)C1=O
- MIC (Pseudomonas aeruginosa): 62.5 µg/mL (≈ 102 µM)
- MIC (Staphylococcus aureus [1]): 31.2 µg/mL (≈ 51 µM)
- MIC (Bacillus subtilis): 3.91 µg/mL (≈ 6.38 µM)
- MIC (Staphylococcus aureus [3]): 250 µg/mL (≈ 408 µM)
- MIC (Escherichia coli): 250 µg/mL (≈ 408 µM)
- MIC (Enterococcus faecalis): 125 µg/mL (≈ 204 µM)
- MIC (Acinetobacter baumannii): 250 µg/mL (≈ 408 µM)
- MIC (Klebsiella pneumoniae): 62.5 µg/mL (≈ 102 µM)

Compound: CCCCCCN1C(=O)[C@H](CCCCN)N(Cc2ccc(C#Cc3ccc(CN4C(=O)N(CCCCCC)C(=O)[C@@H]4CCCCN)cc3)cc2)C1=O
- MIC (Pseudomonas aeruginosa): 15.6 µg/mL (≈ 21.9 µM)
- MIC (Staphylococcus aureus [1]): 1.95 µg/mL (≈ 2.73 µM)
- HC50 at 1 h [2]: 18 µg/mL
- MIC (Bacillus subtilis): 3.91 µg/mL (≈ 5.48 µM)
- MIC (Staphylococcus aureus [3]): 62.5 µg/mL (≈ 87.7 µM)
- MIC (Escherichia coli): 7.81 µg/mL (≈ 11 µM)
- MIC (Enterococcus faecalis): 7.81 µg/mL (≈ 11 µM)
- MIC (Acinetobacter baumannii): 7.81 µg/mL (≈ 11 µM)
- MIC (Klebsiella pneumoniae): 7.81 µg/mL (≈ 11 µM)

Compound: NCCCC[C@H]1C(=O)N(C23C[C@H]4C[C@@H](C2)C[C@@H](C3)C4)C(=O)N1Cc1ccc(-c2ccc(CN3C(=O)N(C45C[C@H]6C[C@@H](C4)C[C@@H](C5)C6)C(=O)[C@@H]3CCCCN)cc2)cc1
- MIC (Pseudomonas aeruginosa): 250 µg/mL (≈ 317 µM)
- MIC (Staphylococcus aureus [1]): 1.95 µg/mL (≈ 2.47 µM)
- HC50 at 1 h [2]: 33.6 µg/mL
- MIC (Bacillus subtilis): 7.81 µg/mL (≈ 9.9 µM)
- MIC (Staphylococcus aureus [3]): 125 µg/mL (≈ 158 µM)
- MIC (Escherichia coli): 62.5 µg/mL (≈ 79.2 µM)
- MIC (Enterococcus faecalis): 7.81 µg/mL (≈ 9.9 µM)
- MIC (Acinetobacter baumannii): 15.6 µg/mL (≈ 19.8 µM)
- MIC (Klebsiella pneumoniae): 7.81 µg/mL (≈ 9.9 µM)

- MIC (Staphylococcus aureus [1]): 0.98 µg/mL (≈ 2.8 µM)
- MIC (Escherichia coli): 250 µg/mL (≈ 715 µM)
Compound: CC1(C)S[C@@H]2[C@H](NC(=O)[C@H](N)c3ccccc3)C(=O)N2[C@H]1C(=O)O [AMPICILLIN]
